For orientation: Kd means a measure of binding affinity in units of concentration. High values mean a looser complex, low ones a tighter complex.

This is an account of results in publication PMC10407628 (Computational and Structural Biotechnology Journal, 2023).

Test [1] deals with FITC-Bim BH3. As to the kind of experiment: fluorescence polarisation.
The target of test [2] is FITC-Bmf BH3. In words: fluorescence polarisation. (Polarisation of emitted light reports the rotation of a fluorescent probe.)
The target in test [3] is Mcl-1 (Mcl-1ΔN170ΔC23) (Homo sapiens, UniProt Q07820). As to the kind of experiment: Fluorescence polarization assay. It counts as binding. Put shortly: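 Human Mcl-1ΔN170ΔC23 was expressed His-SUMO-tagged in E. coli Rosetta BL21(DE3), Ni-purified, ULP1-cleaved, then SEC-purified. Protein was serially diluted in 20 mM Tris pH 8.0, 50 mM NaCl with FITC-labelled BH3 peptide (10 nM), shaken 1 min, and incubated 10 min at room temperature in the dark. Polarization (mP) was read in at least three replicates, and Kd was obtained by sigmoidal dose-response nonlinear regression.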
Mcl-1 (Mcl-1ΔN170ΔC23), sequence (Q07820 171-327 limits assumed, stated change not applied): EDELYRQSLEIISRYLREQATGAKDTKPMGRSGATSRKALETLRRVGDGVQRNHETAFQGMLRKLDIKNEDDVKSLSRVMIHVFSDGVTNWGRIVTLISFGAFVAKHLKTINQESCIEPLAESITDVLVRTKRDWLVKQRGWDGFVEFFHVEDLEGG

The target in test [4] is Bcl-xLΔC25ΔLoop (human, UniProt Q07817-1 1-208, removes the unstructured loop between residues 46–82). As to the kind of experiment: crystal structure.
The target of test [5] is T1, Bcl-2ΔC32ΔLoop (human, UniProt P10415;Q07817).
T1 chain: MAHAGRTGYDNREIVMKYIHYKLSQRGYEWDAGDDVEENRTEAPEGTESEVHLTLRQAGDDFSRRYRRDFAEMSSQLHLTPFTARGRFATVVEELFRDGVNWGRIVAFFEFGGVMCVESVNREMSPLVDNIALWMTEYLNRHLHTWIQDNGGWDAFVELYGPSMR
As to the kind of experiment: crystal structure.

The target in test [6] is R139A Bcl-xL (human, UniProt Q07817-1 1-208, R139A). In words: fluorescence polarisation.
For test [7], the target named is R146A Bcl-2 (human, UniProt P10415 1-207, R146A). As to the kind of experiment: fluorescence polarisation.
R146A Bcl-2, sequence (P10415 1-207 R146A): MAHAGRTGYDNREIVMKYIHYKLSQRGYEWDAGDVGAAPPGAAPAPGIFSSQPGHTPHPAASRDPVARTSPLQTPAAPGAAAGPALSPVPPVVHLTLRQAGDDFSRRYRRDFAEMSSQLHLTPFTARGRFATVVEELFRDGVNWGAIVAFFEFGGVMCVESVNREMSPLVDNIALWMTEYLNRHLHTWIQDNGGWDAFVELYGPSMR
Test [8] addresses Bcl-2ΔC32 (human, UniProt P10415 1-207). In words: fluorescence polarisation.
In test [9] the target is Bcl-xLΔC25 (human, UniProt Q07817-1 1-208). In words: fluorescence polarisation.

Ends that are not written are not given here. Peptide text beside a SMILES is read from it. * marks the point of attachment. FITC = O=C1OC2(c3ccc(O)cc3Oc3cc(O)ccc32)c2ccc(NC(=S)*)cc21

As to “Mcl-1ΔN170ΔC23 (from UniProt Q07820 171-327) (domain or fragment)”, the Kd in [1] was found to be 5.8 nM; in [2], 185 nM.
As to `CC[C@H](C)[C@H](NC(=O)[C@H](CS)NC(=O)[C@H](CCC(N)=O)NC(=O)[C@H](CC(C)C)NC(=O)[C@H](CCCCN)NC(=O)[C@H](CCCNC(=N)N)NC(=O)[C@H](C)NC(=O)[C@@H](NC(=O)[C@H](CCC(N)=O)NC(=O)[C@@H](NC(=O)[C@H](CCC(=O)O)NC(=O)[C@H](C)NC(=O)[C@H](CCC(N)=O)NC(=O)[C@H](Cc1c[nH]cn1)NC(=S)Nc1ccc2c(c1)C(=O)OC21c2ccc(O)cc2Oc2cc(O)ccc21)C(C)C)[C@@H](C)CC)C(=O)N[C@@H](C)C(=O)N[C@@H](CC(=O)O)C(=O)N[C@@H](CCC(N)=O)C(=O)N[C@@H](Cc1ccccc1)C(=O)N[C@@H](Cc1c[nH]cn1)C(=O)N[C@@H](CCCNC(=N)N)C(=O)N[C@@H](CC(C)C)C(=O)N[C@@H](Cc1c[nH]cn1)C(=O)N[C@H](C(=O)N[C@@H](CCC(N)=O)C(=O)N[C@@H](CCC(N)=O)C(=O)O)C(C)C` [FITC-Bmf BH3] ({FITC}-HQAEVQIARKLQCIADQFHRLHVQQ-OH), the Kd in [3] came out at 185 nM.
In turn, “Mcl-1 with Ala-227 substituted by Asp (from UniProt Q07820 171-327) (domain or fragment)” had a Kd in [2] of 49 nM.
Regarding HQAEVQIARKLQCIADQFHRLHVQQ [25-mer Bmf BH3 peptide], in test [4], the binding result is on record as “binds”.
Regarding EVQIARKLQCIADQFHRLHVQ [21-mer Bmf BH3 peptide], in test [5], the binding result is “binds”.
For {FITC}-HQAEVQIARKLQCIADQFHRLHVQQ [FITC-Bmf BH3], the Kd is 1240 nM in [6], 623 nM in [7], 5.2 ± 0.3 nM in test [8] and 5.1 ± 0.4 nM in test [9].
